Test results published in ChEMBL document CHEMBL4390648, “Chemical synthesis, crystal structure, versatile evaluation of their biological activities and molecular simulations of novel pyrithiobac derivatives” (Eur J Med Chem, 2019).
≈ marks a conversion by molar mass, not a printed value. Calls of active or inactive are those of the source. No cut-off for these calls is given here.

Legend:
[1] = test system: Candida albicans; test: Antifungal activity against Candida albicans SC5314 grown in YNB medium incubated for 24 hrs by microdilution method; type: functional; settings: SC5314, 24 h
Summary of the method: (§1)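 C. albicans standard strain SC5314 and clinical isolates g5 and 17# tested by broth microdilution in YNB or RPMI 1640 medium. Plates incubated at 35 °C for up to 72 h, with visual readings taken at 24 h. MIC taken as the lowest concentration preventing visible growth.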

[2] = test system: Candida albicans; test: Antifungal activity against Candida albicans isolate 17 grown in YNB medium incubated for 24 hrs by microdilution method; type: functional; settings: isolate 17, 24 h; summary of the method: as §1
[3] = Inhibition of SARS coronavirus M protease using AVLQSGFRKK as substrate by FRET assay; design: species or system Severe acute respiratory syndrome-related coronavirus
Summary of the method: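 Purified SARS-CoV Mpro assayed by FRET. Protein, compound and substrate were preheated at 37 °C and oscillated. Fluorescence (ex 320/em 405 nm) was read every 5 s for 200 reads. IC50 from V0/V = 1+[I]/IC50.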

[4] = test system: Arabidopsis thaliana; test: Inhibition of Arabidopsis thaliana AHAS catalytic subunit using pyruvate as substrate at 10 uM measured after 30 mins by colorimetric method relative to control
Summary of the method: (§2)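 Colorimetric assay in 50 mM potassium phosphate pH 7.0 with 50 mM pyruvate, 1 mM thiamine diphosphate, 10 mM MgCl2 and 10 μM FAD. Incubated 30 min at 37 °C for plant AHAS and 30 °C for fungal AHAS. Acetolactate formed was then quantified.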

[5] = test system: Colletotrichum; test: Antifungal activity against Colletotrichum (W. anthracnose) assessed as reduction in growth at 50 mg/l by mycelium growth rate method relative to control; type: functional
Summary of the method: (§3)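 Mycelium growth rate method against S. sclerotiorum, P. capsici, P. piricola, R. cerealis, W. anthracnose and R. bakanae. Each compound tested at 50 mg/L, with chlorothalonil and PTB as controls. Relative inhibitory ratio (%) calculated from mycelial growth.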

[6] = test system: Ceratobasidium cereale; test: Antifungal activity against Rhizoctonia cerealis assessed as reduction in growth at 50 mg/l by mycelium growth rate method relative to control; type: functional; summary of the method: as §3
[7] = test system: Tobacco mosaic virus; test: Antiviral activity against Tobacco mosaic virus inoculated in Nicotiana tabacum leaves assessed as passivation by measuring local lesion numbers at 100 mg/l pre-incubated with virus for 30 mins followed by inoculation and measured up to 4 days; type: functional
Summary of the method: (§4)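 Passivation assay: TMV mixed with an equal volume of compound solution for 30 min, then rubbed onto the left half of N. tabacum L. leaves. The right half received virus mixed with solvent as control. Local lesions counted 3–4 days after inoculation. Compounds tested at 500 or 100 mg/L.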

[8] = test system: Tobacco mosaic virus; test: Antiviral activity against Tobacco mosaic virus inoculated in Nicotiana tabacum leaves assessed as passivation by measuring local lesion numbers at 500 mg/l pre-incubated with virus for 30 mins followed by inoculation and measured up to 4 days; type: functional; summary of the method: as §4
[9] = Cytotoxicity against HEK293T cells assessed as reduction in cell growth incubated for 48 hrs by MTT assay; type: cell-based, HEK-293T; settings: human
Summary of the method: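 293T cells in logarithmic phase seeded at 12000 cells/well overnight, then exposed to a range of compound concentrations for 48 h. MTT added for a further 4 h, formazan dissolved in DMSO, and OD570 read. CC50 is the concentration reducing viability by 50%.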

[10] = test system: SARS coronavirus M protease; test: Selectivity index, ratio of CC50 for HEK293T cells to IC50 for SARS coronavirus M protease; type: toxicity; settings: human, read-out: Ratio CC50/IC50
Summary of the method: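 Medium discarded, DMSO added, OD570 read; CC50 is the concentration cutting viability by 50%. IC50 from the 37 °C Mpro FRET assay (ex 320/em 405 nm) via V0/V = 1+[I]/IC50.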

[11] = test system: Phytophthora capsici; test: Antifungal activity against Phytophthora capsici assessed as reduction in growth at 50 mg/l by mycelium growth rate method relative to control; type: functional; summary of the method: as §3
[12] = test system: Candida albicans; test: Antifungal activity against Candida albicans isolate g5 grown in RPMI 1640 medium incubated for 24 hrs by microdilution method; type: functional; settings: isolate g5, 24 h; summary of the method: as §1
[13] = test system: Candida albicans; test: Inhibition of Candida albicans AHAS catalytic subunit at 10 uM using pyruvate as substrate measured after 30 mins by colorimetric method relative to control; summary of the method: as §2
[14] = test system: Sclerotinia sclerotiorum; test: Antifungal activity against Sclerotinia sclerotiorum assessed as reduction in growth at 50 mg/l by mycelium growth rate method relative to control; type: functional; summary of the method: as §3
[15] = test system: Mythimna separata; test: Insecticidal activity against Mythimna separata assessed as larval mortality at 600 mg/l by leaf-dip method; type: functional
[16] = test system: Botryosphaeria berengeriana; test: Antifungal activity against Physalospora pyricola assessed as reduction in growth at 50 mg/l by mycelium growth rate method relative to control; type: functional; summary of the method: as §3
[17] = test system: Brassica rapa subsp. oleifera; test: Herbicidal activity against Brassica campestris L assessed as inhibition of rape root growth at 10 mg/l root growth incubated for 48 hrs relative to control; type: functional
Summary of the method: (§5)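 Rape seeds soaked in distilled water for 4 h, then placed on filter paper wetted with inhibitor solution, 15 seeds per 6-cm dish. Germinated in the dark at 28 °C for 48 h. Mean length of 10 roots per plate measured.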

[18] = test system: Candida albicans; test: Antifungal activity against Candida albicans isolate 17 grown in RPMI 1640 medium incubated for 24 hrs by microdilution method; type: functional; settings: isolate 17, 24 h; summary of the method: as §1
[19] = test system: Candida albicans; test: Inhibition of Candida albicans AHAS catalytic subunit at 100 uM using pyruvate as substrate measured after 30 mins by colorimetric method relative to control; summary of the method: as §2
[20] = test system: Candida albicans; test: Antifungal activity against Candida albicans SC5314 grown in RPMI 1640 medium incubated for 24 hrs by microdilution method; type: functional; settings: SC5314, 24 h; summary of the method: as §1
[21] = test system: Fusarium fujikuroi; test: Antifungal activity against Gibberella fujikuroi assessed as reduction in growth at 50 mg/l by mycelium growth rate method relative to control; type: functional; summary of the method: as §3
[22] = test system: Arabidopsis thaliana; test: Inhibition of Arabidopsis thaliana AHAS catalytic subunit using pyruvate as substrate at 100 uM measured after 30 mins by colorimetric method relative to control; summary of the method: as §2
[23] = test system: Candida albicans; test: Antifungal activity against Candida albicans isolate g5 grown in YNB medium incubated for 24 hrs by microdilution method; type: functional; settings: isolate g5, 24 h; summary of the method: as §1
[24] = test system: Severe acute respiratory syndrome-related coronavirus; test: Inhibition of SARS coronavirus M protease using AVLQSGFRKK as substrate at 20 uM by FRET assay relative to control
Summary of the method: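 Purified SARS-CoV Mpro assayed by FRET. Protein, compound and substrate were preheated at 37 °C and oscillated. Fluorescence (ex 320/em 405 nm) was read every 5 s for 200 reads.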

[25] = test system: Brassica rapa subsp. oleifera; test: Herbicidal activity against Brassica campestris L assessed as inhibition of rape root growth at 100 mg/l root growth incubated for 48 hrs relative to control; type: functional; summary of the method: as §5
[26] = test system: Echinochloa crus-galli; test: Pre-emergence herbicidal activity against Echinochloa crus-galli assessed as reduction in growth at 300g/ha measured after 24 days by green house pot method relative to control; type: functional; settings: 576 h
[27] = test system: Brassica rapa subsp. oleifera; test: Post-emergence herbicidal activity against Brassica campestris assessed as reduction in growth at 300g/ha measured after 24 days by green house pot method relative to control; type: functional; settings: 576 h
[28] = test system: Amaranthus retroflexus; test: Pre-emergence herbicidal activity against Amaranthus retroflexus assessed as reduction in growth at 300g/ha measured after 24 days by green house pot method relative to control; type: functional; settings: 576 h
[29] = test system: Amaranthus retroflexus; test: Post-emergence herbicidal activity against Amaranthus retroflexus assessed as reduction in growth at 300g/ha measured after 24 days by green house pot method relative to control; type: functional; settings: 576 h
[30] = test system: Digitaria adscendens; test: Pre-emergence herbicidal activity against Digitaria adscendens assessed as reduction in growth at 300g/ha measured after 24 days by green house pot method relative to control; type: functional; settings: 576 h
[31] = test system: Brassica rapa subsp. oleifera; test: Pre-emergence herbicidal activity against Brassica campestris assessed as reduction in growth at 300g/ha measured after 24 days green house pot method relative to control; type: functional; settings: 576 h
[32] = test system: Digitaria adscendens; test: Post-emergence herbicidal activity against Digitaria adscendens assessed as reduction in growth at 300g/ha measured after 24 days by based green house pot method relative to control; type: functional; settings: 576 h
[33] = test system: Echinochloa crus-galli; test: Post-emergence herbicidal activity against Echinochloa crus-galli assessed as reduction in growth at 300g/ha measured after 24 days by green house pot method relative to control; type: functional; settings: 576 h
[34] = test system: Ceratobasidium cereale; test: Antifungal activity against Rhizoctonia cerealis assessed as reduction in growth mycelium growth rate method relative to control; type: functional, organism-based
Summary of the method: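 EC50 against R. cerealis derived from mycelium growth-rate inhibition over a concentration series, using a probit fit: Probit = m(log10[I] − log10[EC50]) + 5.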

Row | SMILES | MIC [1] [µg/mL] | MIC [2] [µg/mL] | inhibition [4] [%] | inhibition at 50 µg/mL [5] [%] | inhibition at 50 µg/mL [6] [%] | inhibition at 500 µg/mL [8] [%] | inhibition at 50 µg/mL [11] [%] | MIC [12] [µg/mL] | inhibition [13] [%] | inhibition at 50 µg/mL [14] [%] | inhibition at 50 µg/mL [16] [%] | inhibition (INH) [17] [%] | MIC [18] [µg/mL] | inhibition [19] [%] | MIC [20] [µg/mL] | inhibition at 50 µg/mL [21] [%] | inhibition [22] [%] | MIC [23] [µg/mL] | inhibition [24] [%] | inhibition (INH) [25] [%] | also measured
1 | COc1nc(OC)nc(Sc2ccc(F)cc2C#N)n1 | 50 (≈ 171 µM) | 25 (≈ 85.5 µM) | 59.2 | 40.5 | 57.1 | 26.4 | 25 | 100 (≈ 342 µM) | 36.4 | 33.3 | 75 | 4.6 | 100 (≈ 342 µM) | 85.1 | 100 (≈ 342 µM) | 33.3 | 71.2 | 50 (≈ 171 µM) | 100 | 60.3 | IC50 [3]: 4.47 µM; inhibition [7]: inactive; CC50 at 48 h [9]: > 200 µM; selectivity ratio [10]: 44.5; mortality at 600 µg/mL [15]: 20%
2 | COc1cc(OC)nc(Sc2ccc(F)cc2C(=O)O)n1 | 25 (≈ 80.6 µM) | 3.12 (≈ 10.1 µM) | 70.1 | – | – | 47 | – | 100 (≈ 322 µM) | 73.7 | – | – | 72 | 25 (≈ 80.6 µM) | 97.7 | 100 (≈ 322 µM) | – | 100 | 25 (≈ 80.6 µM) | – | 86 | inhibition at 300 g/ha [26]: 13.8%; inhibition at 300 g/ha [27]: 75.8%; inhibition at 300 g/ha [28]: 61.1%; inhibition at 300 g/ha [29]: 50.6%; inhibition at 300 g/ha [30]: 0%; inhibition at 100 µg/mL [7]: 11.4%; inhibition at 300 g/ha [31]: 85.2%; inhibition at 300 g/ha [32]: 33%; inhibition at 300 g/ha [33]: 24.3%
3 | COc1cc(OC)nc(Sc2cccc(Cl)c2C(=O)O)n1 [PYRITHIOBAC] | > 100 | > 100 | 96 | 45.3 | 86.9 | – | 44.7 | > 100 | 20 | 64.8 | 60.3 | 90.2 | > 100 | 40 | > 100 | 12.6 | 100 | > 100 | 12.2 | 97 | inhibition at 300 g/ha [26]: 63.4%; inhibition at 300 g/ha [27]: 92.3%; inhibition at 300 g/ha [28]: 96.3%; inhibition at 300 g/ha [29]: 61.2%; EC50 [34]: 15.4 µg/mL (≈ 47.1 µM); inhibition at 300 g/ha [30]: 63.8%; inhibition at 300 g/ha [31]: 95.2%; inhibition at 300 g/ha [32]: 36.6%; inhibition at 300 g/ha [33]: 59.5%
4 | COc1nc(OC)nc(Sc2cccc(I)c2C#N)n1 | > 100 | > 100 | 51.6 | 33.3 | 52.4 | 22.8 | 8.3 | > 100 | 45.4 | 11.1 | 29.7 | 0 | > 100 | 69.3 | > 100 | 30.3 | 66.7 | > 100 | 100 | 51.6 | IC50 [3]: 3.3 µM; inhibition [7]: inactive; CC50 at 48 h [9]: 30.5 µM; mortality at 600 µg/mL [15]: 45%
